Data taken from ChEMBL document CHEMBL2062375, “Discovery of an orally efficacious inhibitor of anaplastic lymphoma kinase” (J Med Chem, 2012).
The source made the active and inactive calls. No cut-off for these calls is given here.

How the values were obtained:
[1] = molecular target: Mitogen-activated protein kinase kinase kinase kinase 2 (Homo sapiens, UniProt Q12851); assay: Inhibition of human GCK
Method in brief: (§1)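 Millipore KinaseProfiler activity assays on a 259-kinase panel; kinases inhibited by ≥90% at 1 μM then taken to full IC50 determination.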

Focal adhesion kinase 1 = Focal adhesion kinase 1 (Homo sapiens, UniProt Q05397); conditions: 1 uM
SK-N-AS = assay: Antitumor activity against human SK-N-AS cells expressing wild type ALK assessed as growth inhibition administered as po bid; format: functional, organism-based
[2] = Plasma clearance in SCID mouse at 1 mg/kg, iv; format: ADME, organism-based; set-up: dose 1 mg/kg, route intravenous
Method in brief: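 Mouse IV PK: lateral tail vein dosing, 100 μL in 3% DMSO/30% Solutol/67% PBS; trunk blood from three mice per time point over 6 h. Plasma precipitated with acetonitrile, drug quantified by LCMS/MS against internal standard; noncompartmental analysis.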

SH-SY5Y = assay: Antitumor activity against human SH-SY5Y cells expressing ALK mutant R1275Q assessed as growth inhibition administered as po bid; format: functional, organism-based
[3] = Half life in CD-1 mouse at 1 mg/kg, iv; format: ADME, organism-based; set-up: dose 1 mg/kg, route intravenous; conditions: in vivo
Method in brief: (§2)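 Mouse PK. IV via the lateral tail vein in 3% DMSO/30% Solutol/67% PBS, or oral gavage in 100% PEG400, 100 μL dose volume, after an overnight fast. Trunk blood was taken from three mice per time point over 6 h. Plasma was acetonitrile-precipitated and analysed by LC-MS/MS. Parameters were derived noncompartmentally.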

[4] = molecular target: T1, ALK tyrosine kinase receptor (Homo sapiens, UniProt Q9UM73); assay: Inhibition of ALK tyrosine phosphorylation in human Karpas-299 cells after 2 hrs in presence of mouse plasma; format: cell-based
Rattus norvegicus = assay: Ratio of Cmax at 10 mg/kg, po to Cmax at 100 mg/kg, po in rat; format: ADME, organism-based; conditions: in vivo
Method in brief: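 Oral dose-escalation PK study in rats at 10, 30, 55 and 100 mg/kg. […] The ratio compares the 10 mg/kg value with the 100 mg/kg value.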

[5] = molecular target: Tyrosine-protein kinase Fes/Fps (Homo sapiens, UniProt P07332); conditions: 1 uM
[6] = AUC in CD-1 mouse at 1 mg/kg, iv; format: ADME, organism-based; set-up: dose 1 mg/kg, route intravenous; conditions: plasma; method in brief: as §2
[7] = Plasma concentration in SCID mouse xenografted with human KARPAS299 cells expressing NPM-ALK at 30 mg/kg, po after 24 hrs by LC-MS/MS analysis; format: ADME, organism-based, KARPAS-299; set-up: dose 30 mg/kg, route oral
Method in brief: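 Pharmacodynamic study: SCID mice bearing subcutaneous Karpas-299 xenografts given single 30 mg/kg oral dose; plasma drug levels measured by LCMS/MS, reported as mean ± SEM.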

[8] = molecular target: Ribosomal protein S6 kinase alpha-1 (Homo sapiens, UniProt Q15418); assay: Inhibition of human Rsk1; method in brief: as §1
[9] = molecular target: Ribosomal protein S6 kinase alpha-3 (Homo sapiens, UniProt P51812); assay: Inhibition of human Rsk2; method in brief: as §1
KARPAS-299 [10] = assay: Antitumor activity against human KARPAS299 cells expressing NPM-ALK xenografted in SCID mouse assessed as tumor regression administered as po bid for 12 days; format: functional, organism-based
Method in brief: (§3)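 Female SCID/beige mice, 6–8 weeks old, implanted sc in the left flank with exponentially growing Karpas-299 cells. At about 600 mm³ tumours, mice were randomized (8–10/group) and given PEG400 vehicle or compound orally b.i.d., 100 μL, for 12 days. Tumour volume (0.5236LW(L+W)/2) and body weight were recorded every 2–3 days; Mann–Whitney test. Plasma and tumour levels were measured by LC-MS/MS 2 h after the final dose, mean ± SEM.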

[11] = Cmax in rat at 10 mg/kg, po; format: ADME, organism-based; set-up: dose 10 mg/kg, route oral; conditions: in vivo
Method in brief: (§4)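 Rat oral dose escalation at 10, 30, 55 and 100 mg/kg. Gavage at 5 mL/kg in 40% HPβCD after an overnight fast. Serial tail-vein blood was drawn into heparinized tubes. Plasma was protein-precipitated with acetonitrile and assayed by LC-MS/MS. Cmax and AUC0–12 were derived noncompartmentally; n = 2 at 10 mg/kg.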

[12] = molecular target: Receptor-type tyrosine-protein kinase FLT3 (Homo sapiens, UniProt P36888); assay: Inhibition of human Flt3; method in brief: as §1
[13] = Tmax in SCID mouse at 10 mg/kg, po; format: ADME, organism-based; set-up: dose 10 mg/kg, route oral; conditions: in vivo
Method in brief: (§5)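 Mouse oral PK: overnight fast, gavage of 100 μL in 100% PEG400; trunk blood from three mice per time point over 6 h; plasma acetonitrile-precipitated and analysed by LCMS/MS, noncompartmental parameters.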

KARPAS-299 [14] = assay: Antitumor activity against human KARPAS299 cells expressing NPM-ALK xenografted in SCID mouse assessed as tumor regression at 30 mg/kg, po bid for 12 days; format: functional, organism-based; set-up: dose 30 mg/kg; method in brief: as §3
[15] = molecular target: NUAK family SNF1-like kinase 1 (Homo sapiens, UniProt O60285); assay: Inhibition of human ARK5
[16] = Half life in SCID mouse at 1 mg/kg, iv; format: ADME, organism-based; set-up: dose 1 mg/kg, route intravenous; conditions: in vivo; method in brief: as §2
[17] = Cmax in rat at 55 mg/kg, po; format: ADME, organism-based; set-up: dose 55 mg/kg, route oral; conditions: in vivo; method in brief: as §4
[18] = molecular target: Receptor-type tyrosine-protein kinase FLT3 (Homo sapiens) (UniProt P36888); conditions: 1 uM
[19] = Volume of distribution in Beagle dog at 1 mg/kg, iv; format: ADME, organism-based, Canis lupus familiaris; set-up: dose 1 mg/kg, route intravenous; conditions: in vivo
Method in brief: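 IV PK: rats via lateral tail vein (1 mL/kg; 3% DMSO/30% Solutol/67% PBS), serial tail-vein blood over 6 h. Dogs and monkeys via saphenous vein (0.5 mL/kg in 40% HPβCD), femoral-vein blood over 24 h. Acetonitrile protein precipitation, LCMS/MS; noncompartmental parameters from individual animals, n = 3, mean ± SEM.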

[20] = Drug level in SCID/beige mouse tumor xenografted with human KARPAS299 cells expressing NPM-ALK at 30 mg/kg, po bid after 2 hrs post last dose by LC-MS/MS analysis; format: ADME, organism-based, Neoplasm, KARPAS-299; set-up: dose 30 mg/kg, route oral; conditions: read-out: Drug uptake; method in brief: as §3
[21] = Tmax in CD-1 mouse at 10 mg/kg, po; format: ADME, organism-based; set-up: dose 10 mg/kg, route oral; conditions: in vivo; method in brief: as §5
[22] = AUC (0 to 12 hrs) in rat 100 mg/kg, po; format: ADME, organism-based; set-up: time < 12 hr, dose 100 mg/kg, route oral; conditions: plasma; method in brief: as §4
[23] = Half life in Sprague-Dawley rat at 10 mg/kg, po; format: ADME, organism-based; set-up: dose 10 mg/kg, route oral; conditions: in vivo
Method in brief: (§6)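 Rat PK. IV via the lateral tail vein, 1 mL/kg in 3% DMSO/30% Solutol/67% PBS, or oral gavage at 5 mL/kg in 40% HPβCD, after an overnight fast. Serial tail-vein blood was taken into heparin over 6 h. Plasma was acetonitrile-precipitated and analysed by LC-MS/MS. Parameters were noncompartmental, n = 3, mean ± SEM.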

[24] = Half life in Sprague-Dawley rat at 1 mg/kg, iv; format: ADME, organism-based; set-up: dose 1 mg/kg, route intravenous; conditions: in vivo; method in brief: as §6
[25] = molecular target: T1, ALK tyrosine kinase receptor; assay: Inhibition of human ALK cytoplasmic domain expressed in baculovirus using GST-PLCgamma as substrate preincubated for 15 mins before substrate addition measured after 1 hr by time resolved fluorescence assay
[26] = Half life in cynomolgus monkey at 1 mg/kg, iv; format: ADME, organism-based, Macaca fascicularis; set-up: dose 1 mg/kg, route intravenous; conditions: in vivo
Method in brief: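 Dog and monkey PK. IV 0.5 mL/kg in 40% HPβCD via the saphenous vein. Oral dosing was 1 mL/kg by gavage in dogs and 2 mL/kg by nasogastric tube in monkeys, after an overnight fast. Serial femoral-vein blood was taken into heparin over 24 h. Plasma was acetonitrile-precipitated and analysed by LC-MS/MS. Parameters were noncompartmental, n = 3, mean ± SEM.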

[27] = Half life in SCID mouse at 10 mg/kg, po; format: ADME, organism-based; set-up: dose 10 mg/kg, route oral; conditions: in vivo; method in brief: as §2

T1 sequence (Q9UM73 whole entry): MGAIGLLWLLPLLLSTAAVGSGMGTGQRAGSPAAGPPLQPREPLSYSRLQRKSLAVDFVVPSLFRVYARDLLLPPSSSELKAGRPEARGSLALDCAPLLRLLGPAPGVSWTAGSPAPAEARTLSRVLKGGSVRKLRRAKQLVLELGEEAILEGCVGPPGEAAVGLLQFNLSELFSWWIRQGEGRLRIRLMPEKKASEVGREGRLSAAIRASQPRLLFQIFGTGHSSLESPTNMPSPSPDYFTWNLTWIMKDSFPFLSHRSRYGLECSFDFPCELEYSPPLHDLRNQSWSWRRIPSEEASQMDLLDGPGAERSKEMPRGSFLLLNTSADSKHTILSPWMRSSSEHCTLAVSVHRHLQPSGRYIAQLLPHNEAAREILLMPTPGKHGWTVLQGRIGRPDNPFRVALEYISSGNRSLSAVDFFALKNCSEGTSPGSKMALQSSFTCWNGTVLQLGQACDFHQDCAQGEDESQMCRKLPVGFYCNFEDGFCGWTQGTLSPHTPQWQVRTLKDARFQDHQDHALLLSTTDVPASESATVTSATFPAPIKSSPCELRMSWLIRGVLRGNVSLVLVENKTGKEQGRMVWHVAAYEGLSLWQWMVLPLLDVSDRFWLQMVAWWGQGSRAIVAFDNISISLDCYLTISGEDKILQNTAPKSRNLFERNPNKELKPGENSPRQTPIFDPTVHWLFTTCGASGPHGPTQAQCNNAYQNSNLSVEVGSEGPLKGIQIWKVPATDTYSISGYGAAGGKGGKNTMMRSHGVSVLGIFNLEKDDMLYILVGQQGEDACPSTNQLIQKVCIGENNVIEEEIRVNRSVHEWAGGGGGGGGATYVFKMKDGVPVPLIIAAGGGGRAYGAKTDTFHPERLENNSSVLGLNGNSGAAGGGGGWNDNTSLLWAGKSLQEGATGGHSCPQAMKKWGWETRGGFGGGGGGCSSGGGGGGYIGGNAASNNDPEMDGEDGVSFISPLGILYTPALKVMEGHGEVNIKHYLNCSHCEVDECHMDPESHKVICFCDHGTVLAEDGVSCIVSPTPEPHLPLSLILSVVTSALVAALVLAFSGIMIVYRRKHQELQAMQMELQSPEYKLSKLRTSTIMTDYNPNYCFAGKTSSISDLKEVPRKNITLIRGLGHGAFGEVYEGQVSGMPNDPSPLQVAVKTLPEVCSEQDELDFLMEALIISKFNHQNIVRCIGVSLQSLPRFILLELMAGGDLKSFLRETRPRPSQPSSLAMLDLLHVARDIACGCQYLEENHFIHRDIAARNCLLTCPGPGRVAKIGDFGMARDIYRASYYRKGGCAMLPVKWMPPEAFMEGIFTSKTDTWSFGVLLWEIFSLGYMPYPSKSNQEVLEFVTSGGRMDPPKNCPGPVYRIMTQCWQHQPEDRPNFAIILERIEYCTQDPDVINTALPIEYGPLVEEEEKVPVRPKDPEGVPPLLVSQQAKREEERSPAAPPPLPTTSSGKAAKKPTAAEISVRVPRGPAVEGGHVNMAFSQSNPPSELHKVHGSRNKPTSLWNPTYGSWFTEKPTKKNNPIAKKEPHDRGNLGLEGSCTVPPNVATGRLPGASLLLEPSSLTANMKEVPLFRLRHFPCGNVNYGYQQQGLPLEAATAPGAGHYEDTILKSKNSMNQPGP
Sequence of Receptor-type tyrosine-protein kinase FLT3 (Homo sapiens) (P36888 whole entry): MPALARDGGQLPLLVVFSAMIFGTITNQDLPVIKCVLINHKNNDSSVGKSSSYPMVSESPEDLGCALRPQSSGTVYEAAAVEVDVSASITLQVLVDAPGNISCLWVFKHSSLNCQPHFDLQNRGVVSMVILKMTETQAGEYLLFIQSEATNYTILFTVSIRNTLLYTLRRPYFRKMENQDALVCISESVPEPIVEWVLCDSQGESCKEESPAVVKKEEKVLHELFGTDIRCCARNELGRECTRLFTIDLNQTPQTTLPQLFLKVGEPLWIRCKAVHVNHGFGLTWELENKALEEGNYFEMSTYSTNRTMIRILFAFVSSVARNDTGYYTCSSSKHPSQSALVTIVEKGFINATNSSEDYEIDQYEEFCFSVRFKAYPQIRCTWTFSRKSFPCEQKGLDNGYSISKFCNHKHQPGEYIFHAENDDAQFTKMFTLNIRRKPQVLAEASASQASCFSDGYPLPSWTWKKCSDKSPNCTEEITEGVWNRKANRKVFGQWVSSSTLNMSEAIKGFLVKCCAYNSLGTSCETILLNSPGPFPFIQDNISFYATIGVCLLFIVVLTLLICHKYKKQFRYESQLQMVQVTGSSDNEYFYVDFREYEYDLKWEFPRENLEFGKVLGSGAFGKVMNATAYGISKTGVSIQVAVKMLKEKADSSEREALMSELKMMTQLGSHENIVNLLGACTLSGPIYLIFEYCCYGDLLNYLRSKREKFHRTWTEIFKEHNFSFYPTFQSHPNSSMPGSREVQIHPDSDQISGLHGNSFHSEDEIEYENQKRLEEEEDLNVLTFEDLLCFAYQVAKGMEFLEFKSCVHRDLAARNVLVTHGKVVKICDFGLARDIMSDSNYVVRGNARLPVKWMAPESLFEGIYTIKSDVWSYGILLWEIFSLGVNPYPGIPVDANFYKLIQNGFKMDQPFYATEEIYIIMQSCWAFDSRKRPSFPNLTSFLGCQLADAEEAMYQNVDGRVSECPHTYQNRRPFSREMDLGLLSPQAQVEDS
Sequence of Receptor-type tyrosine-protein kinase FLT3 (P36888 whole entry): as above
Sequence of Ribosomal protein S6 kinase alpha-3 (P51812 whole entry): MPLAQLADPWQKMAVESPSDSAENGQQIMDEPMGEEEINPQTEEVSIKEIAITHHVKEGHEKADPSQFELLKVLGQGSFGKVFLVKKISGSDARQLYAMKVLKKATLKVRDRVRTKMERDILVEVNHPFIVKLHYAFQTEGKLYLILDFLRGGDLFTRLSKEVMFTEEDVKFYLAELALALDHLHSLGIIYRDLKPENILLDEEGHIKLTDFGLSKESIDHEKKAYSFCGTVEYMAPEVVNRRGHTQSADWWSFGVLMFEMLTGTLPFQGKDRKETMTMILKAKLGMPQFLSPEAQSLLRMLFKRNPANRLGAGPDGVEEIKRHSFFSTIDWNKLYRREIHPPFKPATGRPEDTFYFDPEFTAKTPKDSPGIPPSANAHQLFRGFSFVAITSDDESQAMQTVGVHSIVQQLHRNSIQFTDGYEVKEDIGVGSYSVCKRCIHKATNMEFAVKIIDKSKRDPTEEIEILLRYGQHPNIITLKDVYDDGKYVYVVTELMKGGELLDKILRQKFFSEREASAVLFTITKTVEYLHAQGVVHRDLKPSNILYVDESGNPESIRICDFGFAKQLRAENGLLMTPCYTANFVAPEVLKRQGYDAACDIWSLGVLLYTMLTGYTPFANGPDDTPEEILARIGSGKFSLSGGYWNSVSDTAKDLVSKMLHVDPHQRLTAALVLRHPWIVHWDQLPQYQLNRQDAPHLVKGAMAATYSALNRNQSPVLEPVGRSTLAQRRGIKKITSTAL
Sequence of Mitogen-activated protein kinase kinase kinase kinase 2 (Q12851 whole entry): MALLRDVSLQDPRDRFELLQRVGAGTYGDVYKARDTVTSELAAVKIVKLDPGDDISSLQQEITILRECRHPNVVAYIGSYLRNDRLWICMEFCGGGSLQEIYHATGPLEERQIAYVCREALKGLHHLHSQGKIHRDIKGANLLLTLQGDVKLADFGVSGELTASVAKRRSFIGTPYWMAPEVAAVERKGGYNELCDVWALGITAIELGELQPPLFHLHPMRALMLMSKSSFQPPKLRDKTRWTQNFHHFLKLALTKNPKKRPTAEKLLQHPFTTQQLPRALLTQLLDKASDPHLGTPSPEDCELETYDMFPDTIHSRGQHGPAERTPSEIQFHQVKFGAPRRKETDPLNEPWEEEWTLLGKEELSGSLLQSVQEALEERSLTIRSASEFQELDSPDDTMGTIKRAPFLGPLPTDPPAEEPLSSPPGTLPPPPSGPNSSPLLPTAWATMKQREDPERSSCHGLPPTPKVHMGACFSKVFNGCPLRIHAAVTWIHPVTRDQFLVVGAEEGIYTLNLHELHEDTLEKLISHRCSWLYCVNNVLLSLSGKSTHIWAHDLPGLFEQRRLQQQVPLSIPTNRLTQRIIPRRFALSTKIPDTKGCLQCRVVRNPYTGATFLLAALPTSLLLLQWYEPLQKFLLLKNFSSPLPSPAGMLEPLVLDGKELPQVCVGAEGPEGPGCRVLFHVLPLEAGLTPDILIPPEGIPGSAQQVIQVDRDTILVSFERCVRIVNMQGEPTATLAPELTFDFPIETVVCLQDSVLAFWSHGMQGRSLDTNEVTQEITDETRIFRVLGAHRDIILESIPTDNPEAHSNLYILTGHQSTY
Sequence of NUAK family SNF1-like kinase 1 (O60285 whole entry): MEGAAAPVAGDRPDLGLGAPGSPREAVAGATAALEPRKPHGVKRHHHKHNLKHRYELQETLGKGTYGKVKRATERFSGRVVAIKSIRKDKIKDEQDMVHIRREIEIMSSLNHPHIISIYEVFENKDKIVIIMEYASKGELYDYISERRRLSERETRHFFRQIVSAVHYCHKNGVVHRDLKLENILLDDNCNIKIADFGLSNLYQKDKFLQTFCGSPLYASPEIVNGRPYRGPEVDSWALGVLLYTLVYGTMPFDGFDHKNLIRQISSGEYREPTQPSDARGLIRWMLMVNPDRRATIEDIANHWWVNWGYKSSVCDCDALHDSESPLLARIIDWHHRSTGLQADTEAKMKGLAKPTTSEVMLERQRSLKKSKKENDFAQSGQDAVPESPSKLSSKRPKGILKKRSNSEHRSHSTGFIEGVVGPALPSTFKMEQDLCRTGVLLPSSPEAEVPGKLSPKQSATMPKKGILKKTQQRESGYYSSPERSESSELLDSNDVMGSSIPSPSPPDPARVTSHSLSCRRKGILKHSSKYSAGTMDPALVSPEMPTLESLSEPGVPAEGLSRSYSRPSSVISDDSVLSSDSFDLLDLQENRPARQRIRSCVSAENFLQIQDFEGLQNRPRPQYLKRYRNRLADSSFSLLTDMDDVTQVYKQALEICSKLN

IC50 [1]: 60 nM | inhibition (Focal adhesion kinase 1): > 90% | clearance [2]: 6 mL/min/kg | half-life [3]: 0.7 h | IC50 [4]: 20 nM | Ratio (Rattus norvegicus): 9 | inhibition [5]: > 90% | AUC [6]: 584 ng·h/mL | concentration at 24 h [7]: 12 ng/mL | IC50 [8]: 61 nM | IC50 [9]: 13 nM | Cmax [11]: 349 ng/mL | IC50 [12]: 88 nM | Tmax [13]: 1 h | IC50 [15]: 26 nM | half-life [16]: 1.8 h | Cmax [17]: 2250 ng/mL | inhibition [18]: > 90% | Vd [19]: 8.2 L/kg | concentration at 2 h [20]: 4040 ng/g | Tmax [21]: 0.25 h | AUC(0-t) at 12 h [22]: 38200 ng·h/mL | half-life [23]: 6.2 h | half-life [24]: 0.9 h | IC50 [25]: 1.9 nM | half-life [26]: 1.2 h | half-life [27]: 1.8 h
SMILES: COc1c(Nc2ncc(Cl)c(N[C@H]3[C@@H](C(N)=O)[C@@H]4C=C[C@H]3C4)n2)ccc2c1CC[C@@H](N1CCOCC1)CC2
growth inhibition (GI) (SK-N-AS): inactive | growth inhibition (GI) (SH-SY5Y): Active | Activity (KARPAS-299 [10]): Dose-dependent effect | Activity (KARPAS-299 [14]): Active
